Test results as given in ChEMBL document CHEMBL1123082, “Hashish: synthesis and central nervous system activity of some novel analogues of cannabidiol and oxepin derivatives of delta 9-tetrahydrocannabinol” (1985).
The source made the active and inactive calls.

Tests used:
Mus musculus [1] = assay: Compound was evaluated for the percent antagonism by tail-flick test in mice in mice at dose 1.0 mg/kg; format: functional
Procedure, shortened: (§1)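 Male ICR mice (22–30 g). Vehicle or drug given iv 10 min before an iv injection of Δ9-THC (1 mg/kg) or vehicle into the opposite tail vein. Tail-flick measured 5 min after the second injection, with a 10 s cutoff. % antagonism = [1 − (%MPE drug-pretreated / %MPE vehicle-pretreated)] × 100. At least six mice per dose.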

Mus musculus [2] = assay: Compound was evaluated for the percent antagonism by tail-flick test in mice in mice at dose 2.5 mg/kg; format: functional; procedure, shortened: as §1
Mus musculus [3] = assay: Compound was evaluated for the percent antagonism by tail-flick test in mice in mice at dose 5.0 mg/kg; format: functional; procedure, shortened: as §1
Mus musculus [4] = assay: The difference between the preinjection and postinjection (60 min) temperatures in mice was evaluated at a dose 1.0 mg/kg; format: functional
Procedure, shortened: (§2)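 Male ICR mice (22–30 g). Rectal temperature taken by thermistor probe inserted 25 mm just before iv vehicle or drug (0.1 mL/10 g). Mice spent 10 min in activity chambers, then temperature was taken immediately and every 10 min up to 60 min. Value is the change from pre-injection to 60 min post-injection, mean ± SEM, N = 6. Ambient temperature was 21–24 °C.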

Mus musculus [5] = assay: The difference between the preinjection and postinjection (60 min) temperatures in mice was evaluated at a dose 5.0 mg/kg; format: functional; procedure, shortened: as §2
Mus musculus [6] = assay: The difference between the preinjection and postinjection (60 min) temperatures in mice was evaluated at a dose 2.5 mg/kg; format: functional
Mus musculus [7] = assay: Compound was evaluated for the maximum possible effect by tail-flick test in mice at dose 5.0 mg/kg; format: functional
Procedure, shortened: (§3)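 Male ICR mice (22–30 g). Control tail-flick latency to a heat source measured in each mouse. Vehicle or drug then given iv into the tail vein and latency retested 5 min later, with a 10 s cutoff. %MPE = (test − control)/(cutoff − control) × 100. At least six mice per dose.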

Canis familiaris [8] = assay: Compound was evaluated for overt behavoiur in dogs by behavioral rating score in dog static-ataxia test at a dose 0.5 mg/kg; format: functional, Canis lupus familiaris
Procedure, shortened: (§4)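 Mongrel dogs of either sex (8–12 kg) scored for spontaneous activity, gait, tail tuck, etc. before dosing. Cannabinoid or vehicle then given iv (1 mL/5 kg). Behaviour rated every 5 min on the Walton static-ataxia scale as modified. Sessions of five dogs: vehicle, 0.2 mg/kg Δ9-THC positive control, or one of three other cannabinoid treatments. Score given with number of dogs.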

Mus musculus [9] = assay: The difference between the preinjection and post injection temperatures in vehicle treated mice was evaluated at a dose 100 mg/kg; format: functional; procedure, shortened: as §2
Mus musculus [10] = assay: The difference between the preinjection and post injection temperatures in vehicle treated mice was evaluated at a dose 10 mg/kg; format: functional; procedure, shortened: as §2
Mus musculus [11] = assay: The difference between the preinjection and post injection temperatures in vehicle treated mice was evaluated at a dose 1 mg/kg; format: functional; procedure, shortened: as §2
Mus musculus [12] = assay: The difference between the preinjection and post injection temperatures in vehicle treated mice was evaluated at a dose 30 mg/kg; format: functional; procedure, shortened: as §2
Mus musculus [13] = assay: The difference between the preinjection and post injection temperatures in vehicle treated mice was evaluated at a dose 3 mg/kg; format: functional; procedure, shortened: as §2
Mus musculus [14] = assay: Compound was evaluated spontaneous activity in vehicle treated mice at a dose 100 mg/kg.; format: functional
Procedure, shortened: (§5)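 Male ICR mice (22–30 g), housed 24 h in the lab before testing. Vehicle or drug given iv (0.1 mL/10 g), then each mouse placed alone in a photocell activity chamber. Beam interruptions counted for 10 min and expressed as percent of vehicle-treated controls. ED50 with 95% confidence limits by Litchfield–Wilcoxon. At least six mice per dose.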

Mus musculus [15] = assay: Compound was evaluated spontaneous activity in vehicle treated mice at a dose 10 mg/kg.; format: functional; procedure, shortened: as §5
Mus musculus [16] = assay: Compound was evaluated spontaneous activity in vehicle treated mice at a dose 1 mg/kg.; format: functional; procedure, shortened: as §5
Mus musculus [17] = assay: Compound was evaluated spontaneous activity in vehicle treated mice at a dose 3 mg/kg.; format: functional; procedure, shortened: as §5
Mus musculus [18] = assay: Compound was evaluated spontaneous activity in vehicle treated mice at a dose 30 mg/kg.; format: functional; procedure, shortened: as §5
Canis familiaris [19] = assay: Compound was evaluated for overt behavoiur in dogs by behavioral rating score in dog static-ataxia test at a dose 5 mg/kg; format: functional, Canis lupus familiaris; procedure, shortened: as §4
Canis familiaris [20] = assay: Compound was evaluated for overt behavoiur in dogs by behavioral rating score in dog static-ataxia test at a dose 2 mg/kg; format: functional, Canis lupus familiaris; procedure, shortened: as §4
Mus musculus [21] = assay: The difference between the preinjection and post injection temperatures in vehicle treated mice was evaluated at a dose 2 mg/kg; format: functional; procedure, shortened: as §2
Mus musculus [22] = assay: Spontaneous activity in vehicle treated mice at a dose 100 mg/kg.; format: functional; procedure, shortened: as §5
Mus musculus [23] = assay: Spontaneous activity in vehicle treated mice at a dose 30 mg/kg.; format: functional; procedure, shortened: as §5
Mus musculus [24] = assay: The difference between the preinjection and postinjection (60 min) temperatures in mice was evaluated at a dose 5 mg/kg; format: functional; procedure, shortened: as §2
Mus musculus [25] = assay: The difference between the preinjection and postinjection (60 min) temperatures in mice was evaluated at a dose 7.5 mg/kg; format: functional
Mus musculus [26] = assay: Compound was evaluated for the maximum possible effect in tail-flick test in mice at dose 0.3 mg/kg; format: functional; procedure, shortened: as §3
Mus musculus [27] = assay: Compound was evaluated for the maximum possible effect in tail-flick test in mice at dose 1 mg/kg; format: functional; procedure, shortened: as §3
Mus musculus [28] = assay: Compound was evaluated for the maximum possible effect in tail-flick test in mice at dose 2.5 mg/kg; format: functional; procedure, shortened: as §3
Mus musculus [29] = assay: Spontaneous activity in mice at a dose 10 mg/kg; Not active up to a lethal dose of 60 mg/kg; format: functional, organism-based; procedure, shortened: as §5
Mus musculus [30] = assay: Compound was evaluated for the percent antagonism by tail-flick test in mice at dose 10 mg/kg; format: functional; procedure, shortened: as §1
Mus musculus [31] = assay: Compound was evaluated for the percent antagonism by tail-flick test in mice in mice at dose 20 mg/kg; format: functional; procedure, shortened: as §1
Mus musculus [32] = assay: The difference between the preinjection and postinjection (60 min) temperatures in mice was evaluated at a dose 30 mg/kg; format: functional; procedure, shortened: as §2
Mus musculus [33] = assay: The difference between the preinjection and postinjection (60 min) temperatures in mice was evaluated at a dose 10 mg/kg; format: functional; procedure, shortened: as §2
Mus musculus [34] = assay: Compound was evaluated for the maximum possible effect by tail-flick test in mice at dose 20 mg/kg; format: functional; procedure, shortened: as §3
Mus musculus [35] = assay: Compound was evaluated for the percent antagonism in tail-flick test in mice at dose 40 mg/kg; format: functional; procedure, shortened: as §1
Mus musculus [36] = assay: The difference between the preinjection and postinjection (60 min) temperatures in mice was evaluated at a dose 40 mg/kg; format: functional; procedure, shortened: as §2
Mus musculus [37] = assay: The difference between the preinjection and postinjection (60 min) temperatures in mice was evaluated at a dose 50 mg/kg; format: functional; procedure, shortened: as §2
Mus musculus [38] = assay: The difference between the preinjection and postinjection (60 min) temperatures in mice was evaluated at a dose 75 mg/kg; format: functional
Procedure, shortened: (§6)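 Male ICR mice (22–30 g), housed 24 h before testing; rectal temperature by thermistor probe inserted 25 mm, taken just before dosing. Drug or vehicle given iv (0.1 mL/10 g); mice held 10 min in photocell chambers, then temperature read at 10-min intervals to 60 min. Value is pre- minus 60-min post-injection difference, mean ± SEM, N = 6.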

Mus musculus [39] = assay: The difference between the preinjection and postinjection (60 min) temperatures in mice was evaluated at a dose 100 mg/kg; format: functional; procedure, shortened: as §2
Mus musculus [40] = assay: Compound was evaluated for the maximum possible effect in tail-flick test in mice at dose 40 mg/kg; format: functional; procedure, shortened: as §3
Mus musculus [41] = assay: Spontaneous activity in mice at a dose 10 mg/kg; format: functional; procedure, shortened: as §5
Mus musculus [42] = assay: Compound was evaluated for the percent antagonism in tail-flick test in mice in mice at dose 10 mg/kg; format: functional; procedure, shortened: as §1
Mus musculus [43] = assay: The difference between the preinjection and postinjection (60 min) temperatures in mice was evaluated at a dose 60 mg/kg; format: functional; procedure, shortened: as §6
Mus musculus [44] = assay: Compound was evaluated for the percent antagonism by tail-flick test in mice in mice at dose 10 mg/kg; format: functional; procedure, shortened: as §1
Mus musculus [45] = assay: Compound was evaluated for the percent antagonism by tail-flick test in mice in mice at dose 25 mg/kg; format: functional; procedure, shortened: as §1
Mus musculus [46] = assay: The difference between the preinjection and postinjection (60 min) temperatures in mice was evaluated at a dose 35 mg/kg; format: functional; procedure, shortened: as §2
Mus musculus [47] = assay: The difference between the preinjection and postinjection (60 min) temperatures in mice was evaluated at a dose 25 mg/kg; format: functional; procedure, shortened: as §2
Mus musculus [48] = assay: Compound was evaluated for the maximum possible effect by tail-flick test in mice at dose 25 mg/kg; format: functional; procedure, shortened: as §3
Mus musculus [49] = assay: Compound was evaluated for the percent antagonism in tail-flick test in mice at a dose 20 mg/kg; format: functional; procedure, shortened: as §1
Mus musculus [50] = assay: Compound was evaluated for the maximum possible effect in tail-flick test in mice at dose 20 mg/kg; format: functional; procedure, shortened: as §3

C=C(CNCC)[C@@H]1CCC(C)=CC1c1c(O)cc(CCCCC)cc1O (stereo partly drawn)
Antagonism (Mus musculus [1]): 33% | Antagonism (Mus musculus [2]): 66% | Antagonism (Mus musculus [3]): 67% | Hypothermic effect (Mus musculus [4]): 1 | Hypothermic effect (Mus musculus [5]): 1 | Hypothermic effect (Mus musculus [6]): 1.4 | MPE (Mus musculus [7]): 7%

C=C1COc2cc(C(C)C(C)CCCCC)cc(O)c2C2C=C(C)CC[C@@H]12 (stereo partly drawn)
Overt behavoiur (Canis familiaris [8]): 0 | Hypothermic effect (Mus musculus [9]): 7.8 | Hypothermic effect (Mus musculus [10]): 4.9 | Hypothermic effect (Mus musculus [11]): 0.4 | Hypothermic effect (Mus musculus [12]): 5.7 | Hypothermic effect (Mus musculus [13]): 0.6 | Spontaneous activity (Mus musculus [14]): 82 | Spontaneous activity (Mus musculus [15]): 71 | Spontaneous activity (Mus musculus [16]): 10 | Spontaneous activity (Mus musculus [17]): 50 | Spontaneous activity (Mus musculus [18]): 58

C=C1COc2cc(CCCCC)cc(O)c2C2C=C(C)CC[C@@H]12 (stereo partly drawn)
Overt behavoiur (Canis familiaris [19]): 0 | Overt behavoiur (Canis familiaris [20]): 0 | Hypothermic effect (Mus musculus [9]): 0 | Hypothermic effect (Mus musculus [21]): 0.4 | Hypothermic effect (Mus musculus [12]): 0.1 | Spontaneous activity (Mus musculus [22]): 41 | Spontaneous activity (Mus musculus [23]): 0

CCCCCc1cc(O)c2c(c1)OC(C)(C)[C@@H]1CCC(C)=C[C@@H]21 [DRONABINOL]
Hypothermic effect (Mus musculus [24]): 3.6 | Hypothermic effect (Mus musculus [25]): 3.8 | Hypothermic effect (Mus musculus [6]): 2.6 | MPE (Mus musculus [26]): 27% | MPE (Mus musculus [27]): 53% | MPE (Mus musculus [28]): 61%

C=C(CN(C(C)C)C(C)C)[C@@H]1CCC(C)=CC1c1c(OC(C)=O)cc(CCCCC)cc1OC(C)=O (stereo partly drawn)
ED50 (Mus musculus [29]): inactive | Antagonism (Mus musculus [30]): 0% | Antagonism (Mus musculus [31]): 58% | Hypothermic effect (Mus musculus [32]): 0.9 | Hypothermic effect (Mus musculus [33]): 1 | MPE (Mus musculus [34]): 0%

C=C(C)[C@@H]1CCC(C)=C[C@H]1c1c(O)cc(CCCCC)cc1O [CANNABIDIOL]
Antagonism (Mus musculus [35]): 0% | Hypothermic effect (Mus musculus [36]): 0.5 | Hypothermic effect (Mus musculus [37]): 0.4 | Hypothermic effect (Mus musculus [38]): 2.1 | Hypothermic effect (Mus musculus [39]): 2.5 | MPE (Mus musculus [40]): 5%

C#CCN(C)CC(=C)[C@@H]1CCC(C)=CC1c1c(OC(C)=O)cc(CCCCC)cc1OC(C)=O (stereo partly drawn)
ED50 (Mus musculus [41]): 13 mg/kg | Antagonism (Mus musculus [31]): 63% | Antagonism (Mus musculus [42]): 25% | Hypothermic effect (Mus musculus [32]): 1 | Hypothermic effect (Mus musculus [43]): 1.5 | Hypothermic effect (Mus musculus [33]): 0.3 | MPE (Mus musculus [34]): 0%

C=C(CNC(=O)CCCN)[C@@H]1CCC(C)=CC1c1c(O)cc(CCCCC)cc1O (stereo partly drawn)
ED50 (Mus musculus [41]): 30 mg/kg | Antagonism (Mus musculus [44]): 14% | Antagonism (Mus musculus [45]): 43% | Hypothermic effect (Mus musculus [32]): 2 | Hypothermic effect (Mus musculus [46]): 2.1 | Hypothermic effect (Mus musculus [47]): 1.3 | MPE (Mus musculus [48]): 7%

C=C(CN1CCOCC1)[C@@H]1CCC(C)=CC1c1c(OC(C)=O)cc(CCCCC)cc1OC(C)=O (stereo partly drawn)
ED50 (Mus musculus [41]): 16 mg/kg | Antagonism (Mus musculus [49]): 14% | Hypothermic effect (Mus musculus [32]): 1.2 | Hypothermic effect (Mus musculus [43]): 1.3 | Hypothermic effect (Mus musculus [33]): 0.9 | MPE (Mus musculus [50]): 3%
